Most compounds without a hit are left out; they make up all but 2.6% or so of the library.
Ecoli rRNA inh = reduced GFP signal of wild-type E. coli, primary screen, bacterial rRNA inhibitor project, GFP/RFP fluorescence, OD600, single point | E. coli WT GFP vs humanized-ribosome RFP mutants, 24 h; hits give low values; DMSO median 0, no signal -100 | GFP signal change (wild-type ribosome), % (test concentration not listed) | 350,000 tested, 1.6% active | AID 720706, 2013;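 active means significant combined selectivity score with lowered wild-type GFP, culture density cut under 30%, mutant RFP and density less affected; inactive means any of these conditions unmet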
Env fusion inh = inhibitors of HIV-1 Env-driven cell-cell fusion, primary screen, HeLa-JRFL effector, CEM21 target cells, luciferase; inhibition, % at 12.3 µM; 360,000 tested, 1.1% active;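 active means mean replicate inhibition score of at least 50 and every replicate individually at or above 50; inconclusive means only one of the two criteria met; inactive means mean below 50 and not all replicates reaching 50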
miR122 inh = miR-122 Renilla sensor signal increase in Huh7, primary screen, miR-122 inhibitor project, cell-based, single point, plate reader. Huh7 miR-122 Renilla luciferase sensor, 48 h; neutral wells = 0, positive control = 100. activation (reporter increase), % at 12.5 µM. 340,000 tested, 0.3% active;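 active means mean replicate activation score at least 90 and every replicate individually at or above 90; inconclusive means only one of the two criteria met; inactive means neither criterion met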;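 further: higher luciferase means less miR-122 activity so hits act as miR-122 inhibitors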
S100A4 MyoIIA = inhibitors of S100A4-myosin IIA peptide binding, primary screen, biochemical, fluorescence polarization, TAMRA-MyoIIA peptide; inhibition, % at 10.7 µM; 360,000 tested, 0.14% active;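 active means mean inhibition of at least 70% across replicates, with every replicate also reaching that level; inconclusive means mean inhibition reaches 70% but some replicates fall short; inactive means mean inhibition below 70%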
Target sequence (P26447 whole entry, looked up): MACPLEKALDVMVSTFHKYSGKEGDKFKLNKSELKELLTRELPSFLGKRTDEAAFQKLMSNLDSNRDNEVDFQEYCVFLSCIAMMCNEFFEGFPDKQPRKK
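Compound dosing: one dose per compound; test system: human S100A4 monomer with TAMRA-labelled myosin IIA peptide; probe or stimulus: TAMRA-labelled myosin IIA heavy-chain peptide probe, 5 nM; medium: HEPES buffer with Ca2+, pH 7.2; schedule: 5 min incubation before reading; benchmarks: neutral control DMSO, positive control TFP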
FN deposit inh = inhibitors of fibronectin matrix deposition, primary screen, AH1F cells, Alexa488-fibronectin fluorescence, plate reader; AH1F fibroblasts, overnight; inhibition, % at 12.6 µM; 350,000 tested, 0.086% active;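 active means mean inhibition across replicates of 30% or more, regardless of how many single replicates reach that level; inconclusive means mean under 30% yet at least half of replicates reach 30%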
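Material: AH1F fibroblast monolayer depositing Alexa488-labelled fibronectin into matrix | Input: 10000 AH1F cells/well | Medium: DMEM plus 2% serum, read in PBS | Reagent: Alexa488-fibronectin, 24 nM final in well | Compound dosing: One dose per compound, pinned | Schedule: 1 h adhesion, overnight exposure | Measured by: Fluorescence at 485 nm excitation, 525 nm emission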
Vif imaging = HIV Vif self-association inhibitors, primary screen, imaging, HEK293T, single point | HEK293T cells, Vif self-association by quenched fluorescence, 24 h | inhibition, % at 7.49 µM | 340,000 tested, 0.35% active | AID 602346, 2012; in the data active means inhibition above about 50%, passing the limit was not always enough; inconclusive means no clear call, values can overlap the other calls; inactive means below about 31%
A number is an active result; 0 = inactive; ? = inconclusive; - = no result shown.

SMILES | Ecoli rRNA inh | Env fusion inh | miR122 inh | S100A4 MyoIIA | FN deposit inh | Vif imaging
Cc1noc(C)c1NC(=O)N(C)C[C@@H]1OCCCC[C@@H](C)Oc2ccc(NS(=O)(=O)c3c(C)noc3C)cc2C(=O)N([C@H](C)CO)C[C@H]1C | 0 | 0 | 0 | 0 | - | -
Cc1nn(Cc2ccc(C(=O)NN)cc2)c(C)c1Cl | 0 | 0 | 0 | 0 | 0 | 0
O=C(COC(=O)Cc1ccc(Cl)cc1)NCCc1ccccc1 | -24 | 0 | 0 | 0 | 0 | 0
O=C1[C@H](Cc2ccccc2)NCCCC[C@H](c2ccc(Cl)cc2)N1Cc1ccc(Cl)cc1 | 0 | 66.1 | 0 | 0 | 0 | 0
CCc1ccc(O)c(-c2cc(C(=O)Nc3cccnc3)[nH]n2)c1 | -37.2 | 0 | 0 | 0 | 0 | 0
CCN1[C@H](C(=O)Nc2nccs2)[C@@H](CO)[C@@H]2Cn3c(ccc(/C=C/c4ccccc4)c3=O)[C@@H]21 | 0 | - | - | 0 | - | -
OCCOCCn1c(CCNc2nc(-c3ccc(Cl)cc3)cs2)nc2cc(Cl)c(Cl)cc21 | 0 | 81 | 0 | 0 | 0 | 0
CN(Cc1ccccc1)C(=O)C1CCN(S(=O)(=O)c2ccc3nc4c(c(C(=O)O)c3c2)CCCC4)CC1 | 0 | 0 | 0 | 0 | 0 | 69
COc1ccc(NC(=O)Nc2ccc3c(c2)C(=O)N([C@H](C)CO)C[C@@H](C)[C@@H](CN(C)C(=O)NC2CCCCC2)O3)cc1 | 0 | 0 | 0 | 0 | - | -
CCN(c1ccccc1)S(=O)(=O)c1ccc(OC)c(NC(=O)c2ccco2)c1 | -19.2 | 0 | 0 | 0 | 0 | 0
O=C(CSc1nc2ccsc2c(=O)n1Cc1ccccc1)NCc1ccco1 | - | 0 | 0 | - | 0 | 0
CC(C)NC(=O)Nc1ccc2c(c1)C(=O)N([C@@H](C)CO)C[C@@H](C)[C@H](CN(C)S(=O)(=O)c1cn(C)cn1)O2 | 0 | 0 | 0 | 0 | 0 | -
CCOC(=O)c1sc(-c2ccc(Br)cc2)cc1N | -34 | - | 0 | 0 | - | 0
CCCNC(=O)Nc1ccc2c(c1)C(=O)N(C)C[C@H](OC)[C@@H](C)CN(C(=O)C1CCCCC1)[C@H](C)CO2 | 0 | 0 | - | 0 | - | -
C=CCC[C@H](Cc1ccc(F)cc1)C(=O)OC[C@H](C)NC(=O)[C@H](CC=C)CC(=O)NCCO | 0 | 0 | 0 | 0 | 0 | 0
CCOC(=O)c1sc(/S(C)=N\S(=O)(=O)c2cccc(Cl)c2)c2c1CCC=C2 (stereo unspecified) | -19 | 0 | - | 0 | 0 | 0
C[C@@H]1CN([C@H](C)CO)C(=O)Cc2cc(NC(=O)CCN3CCOCC3)ccc2O[C@@H]1CN(C)C(=O)Nc1cccc2ccccc12 | 0 | 0 | 0 | 0 | 0 | -
COc1ccccc1CN1C(=O)CN(C2CCCCCC2)C(=O)C1c1ccc(F)cc1 (stereo unspecified) | - | 82 | - | - | 0 | 0
CO[C@H]1CN(C)C(=O)c2ccc(NC(=O)c3ccc(F)cc3)cc2OC[C@H](C)N(C(=O)CN(C)C)C[C@H]1C | 0 | - | 0 | - | 0 | -
Cc1nnc(SCC(=O)Nc2ccccc2NC(=O)CSc2nnc(C)s2)s1 | - | - | 0 | - | - | 0
O=P(OC1CCCCC1)(OC1CCCCC1)C(O)c1c(Cl)cccc1Cl (stereo unspecified) | - | 59 | 0 | - | 0 | 0
Cn1c(C(=O)O)c(CC(=O)N2CCC(Cc3ccccc3)CC2)c2ccccc21 | -26 | - | 0 | 0 | 0 | 0
O=C(CCN1CCOCC1)NNC(=S)NC(=O)c1ccccc1 | 0 | 0 | 0 | 0 | 0 | 69
Fc1ccc(-c2ccc3c(n2)CCCN3Cc2ccccn2)cc1 | 0 | 0 | - | 0 | 0 | -
CN(C)CCCNC(=O)C[C@@H]1C=C[C@H](NS(=O)(=O)c2ccc(F)cc2)[C@@H](CO)O1 | 0 | 0 | - | 0 | - | -
C[C@@H]1CCCCO[C@@H](CN(C)Cc2ccccc2)[C@H](C)CN([C@@H](C)CO)C(=O)c2cc(NC(=O)Nc3cccc4ccccc34)ccc2O1 | 0 | 0 | 0 | 0 | 0 | -
CCn1c(COc2cccc(OC)c2)nnc1SCC(=O)NC1CCCC1 | 0 | 0 | 0 | 0 | 0 | 51
O=C(C1CCCO1)N1CCN(C(=S)Nc2ccc(F)c(Cl)c2)CC1 (stereo unspecified) | -29 | 0 | 0 | 0 | - | 0
Cc1cc(NC(=O)c2ccc([N+](=O)[O-])o2)ccc1NC(=O)c1ccco1 | - | 0 | - | 0 | 0 | 0
